The list is not random: actives were taken first. Their share in the collection is about 3%.
SENP8 block-1 = inhibitors of human SENP8 protease; inhibition, % at 10 µM; Q96LD8; 330,000 compounds, 1.2% hits; purified SENP8, Z-RLRGG-aminoluciferin cleavage, luminescence; in the data active = inhibition above about 50%
Target sequence (Q96LD8 whole entry, looked up): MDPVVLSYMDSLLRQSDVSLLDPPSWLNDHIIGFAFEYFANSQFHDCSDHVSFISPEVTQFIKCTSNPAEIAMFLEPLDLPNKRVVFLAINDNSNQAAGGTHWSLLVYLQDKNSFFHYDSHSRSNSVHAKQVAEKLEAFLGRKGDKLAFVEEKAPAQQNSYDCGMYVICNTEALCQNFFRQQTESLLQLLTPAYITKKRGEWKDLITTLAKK
Apaf-1 inh = inhibitors of human Apaf-1 apoptosome; O14727; reconstituted apoptosome caspase-3 activity, DEVD-Rh110 fluorescence; inhibition, % at 20 µM; 330,000 compounds, 0.71% hits; AID 489030; active = inhibition of at least 40% at 20 µM
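Assay system – apoptosome proteins · Medium – Hepes buffer, pH 7.5 · Also added – cytochrome c with DEVD-Rh110 · Timing – 30 min compound preincubation, 50 min activation, room temperature · Detection – Rh110 fluorescence, excitation 480 nm, emission 540 nm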
UBC13 inh = inhibitors of human UBC13 polyubiquitin chain formation; P61088; TR-FRET; inhibition, % at 20 µM; 330,000 compounds, 0.47% hits; AID 485273; in the data active = inhibition above about 45%, passing the limit was not always enough
Target sequence (P61088 whole entry, looked up): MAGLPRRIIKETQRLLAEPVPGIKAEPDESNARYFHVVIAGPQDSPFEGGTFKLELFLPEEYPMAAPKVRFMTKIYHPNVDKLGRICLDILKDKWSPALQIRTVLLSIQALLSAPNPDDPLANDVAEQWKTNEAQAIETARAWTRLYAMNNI
SENP6 block = blocks the human protease SENP6; Recombinant SENP6 catalytic domain, aminoluciferin luminescence; inhibition, % at 10 µM; 330,000 compounds, 1.8% hits; AID 2599;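 active = inhibition above about 50% at the single tested dose, limit read from the data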
SENP8 block-2 = inhibitors of human SENP8 protease. Q96LD8. 360,000 compounds, 0.64% hits. recombinant SENP8, Nedd8 substrate fluorescence. inhibition, % at 20 µM; in the data active = inhibition mostly above about 40%, no sharp cut-off; inactive = mostly below about 27%
SENP7 block = blocks the human protease SENP7; recombinant SENP7, Z-RLRGG-aminoluciferin luminescence, 40 min; inhibition, % at 5 µM; 330,000 compounds, 1.5% hits;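 active = inhibition above about 50% at the single test dose, limit read from the data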
Casp3 counter = caspase-3 inhibition (UBC13 counter-screen); shares compounds with UBC13 inh; Recombinant caspase-3, Caspase-Glo 3/7 luminescence, 60 min; inhibition, % at 20 µM; 1,400 compounds, 4% hits; AID 488856;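 active = mean inhibition across replicates above about 26%, limit read from the data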
UBC13 confirm = confirmation of human UBC13 polyubiquitin inhibitors; shares compounds with UBC13 inh; UBC13 polyubiquitination, TR-FRET, biochemical; inhibition, % at 10 µM; 1,400 compounds, 68% hits; AID 488859; in the data active = inhibition above about 45%
Numbers stand for hits; n = inactive; u = inconclusive; x = not tested or not shown.

SMILES	SENP8 block-1	Apaf-1 inh	UBC13 inh	SENP6 block	SENP8 block-2	SENP7 block	Casp3 counter	UBC13 confirm
N#Cc1ccsc1NC(=O)C1CCN(C(=O)c2ccc(F)cc2)CC1	n	n	58.8	n	n	n	n	n
CCCn1c2ccccc2c2nc3ccccc3nc21	n	n	46.6	n	n	n	n	n
NC(=O)c1c(NC(=O)C(=O)NCCCN2CCOCC2)sc2c1CCCC2	n	n	52.5	n	n	n	n	72.9
COc1cc(C(c2c(C)[nH][nH]c2=O)c2c(C)[nH][nH]c2=O)ccc1OCc1ccc([N+](=O)[O-])cc1	n	n	n	n	n	n	x	x
COc1ccc(C(C(=O)Nc2ccc(F)cc2)N2CCN(c3cccc(C(F)(F)F)n3)CC2)cc1 (centres undefined)	x	x	x	x	n	x	x	x
OC1COC(OCC2OC(OCc3ccccc3)C(O)C(O)C2O)C(O)C1O (centres undefined)	n	n	n	n	n	n	x	x
O=c1cc(C=NNc2ccccc2)[nH]c(=O)[nH]1	x	x	x	x	n	x	x	x
COc1ccc(-c2noc(CCC(=O)NCCCN3CCC(Cc4ccccc4)CC3)n2)cc1	n	n	89.6	n	n	n	n	106.3
CC(C)CC(C(=O)NC(C)(C)C)N(CC1CCCO1)C(=O)c1snc(C(N)=O)c1N (centres undefined)	n	n	78	n	n	n	n	81
COCCN=c1scc(-c2ccco2)n1/N=C/c1ccc(O)c(O)c1O	n	n	46.3	n	n	n	n	n
Cc1cccc(NS(=O)(=O)c2cccc(C(=O)NCC3(N4CCOCC4)CCCCC3)c2)c1	x	x	x	x	n	x	x	x
COc1ccc(-c2noc(CCC(=O)NCCCN3CCN(c4ccc(F)cc4)CC3)n2)cc1	n	n	n	n	n	n	x	x
COc1ccc(-c2oc3ncnc(N)c3c2-c2ccccc2)cc1	n	n	81.1	n	n	n	n	81.4
O=C(NCCCN1CCN(c2ccccc2)CC1)C1CCCN(c2ncnc3c2nc2n3CCCCC2)C1 (centres undefined)	n	n	80.3	n	n	n	n	100.6
CCCC(C(=O)NC(C)(C)C)N(CC1CCCO1)C(=O)c1snc(C(N)=O)c1N (centres undefined)	n	n	51	n	n	n	n	52
Cc1cccc(C)c1NC(=O)C(c1ccccc1)N1CCC(Cc2ccccc2)CC1 (centres undefined)	x	x	x	x	n	x	x	x
Cc1ccnc(NC(=O)c2cc3c(=O)oc4ccc(C)cc4c3s2)c1	n	n	n	n	n	n	x	x
COc1ccc(-c2cc(C3CCN(c4cc(Cl)nc(N)n4)CC3)[nH]n2)cc1	n	n	45.8	n	n	n	n	45.9
O=C(NCC1CCN(Cc2ccccc2F)CC1)C1CCCN(c2ncnc3c2nc2n3CCCCC2)C1 (centres undefined)	n	n	46.7	n	n	n	n	60.3
Cc1nc2ccccc2c2oc(C(=O)N3CCC(N4CCCCC4)CC3)cc12	n	n	61.3	n	n	n	n	n
CC(C)N1CCC(C)(C(=O)Nc2ccc(Cl)c(Cl)c2)C1 (centres undefined)	x	x	x	x	n	x	x	x
COc1ccc(-c2cc3c(=O)n(CC(=O)NCCCN4CCC(Cc5ccccc5)CC4)ncn3n2)cc1	n	n	52.1	n	n	n	n	75.8
O=C(CCCn1c(=S)[nH]c2ccsc2c1=O)NCCc1ccccc1	n	n	55.6	n	n	n	n	u
Oc1ccccc1Nc1nc(NCc2ccccc2)c2ccccc2n1	n	n	50.0	n	n	n	n	49.2
COc1cc(C(CCN2CCCCC2)c2c(OC)cc(OC)c3c(-c4ccccc4)cc(=O)oc23)cc(OC)c1OC (centres undefined)	n	n	48	n	n	n	n	n
CC1(C(=O)NCc2ccccc2)CSCC(=O)N1Cc1cccs1 (centres undefined)	x	x	x	x	n	x	x	x
Cc1ccccc1-c1cc2nc(NCc3ccc4occc4c3)n(C)c(=O)c2s1	x	x	x	x	n	x	x	x
COc1ccc(C2c3ccc4ccccc4c3Oc3ncn(CCCN(C)C)c(=N)c32)cc1 (centres undefined)	n	n	60.9	n	n	n	n	48.1
Brc1ccc(-c2nnc3ccc(N4CCN(c5ccccc5)CC4)nn23)cc1	n	n	61.9	n	n	n	n	n
Cn1ccc2cc(OCc3ccccc3)ccc21	x	x	x	x	n	x	x	x
